Data on 23 molecules can be found in ChEMBL document CHEMBL1150374, “Synthesis and anticonvulsant activity of aromatic tetramethylcyclopropanecarboxamide derivatives” (Bioorg Med Chem, 2008).

In data set [1] the test system is Mus musculus. Briefly: Anticonvulsant activity against scMet-induced seizures in mouse model at 300 mg/kg, ip after 4 hrs. The data set is classed as functional, organism-based. More on the design: dose 300 mg/kg. In a few lines: (§1)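 Mice dosed intraperitoneally at 300 mg/kg, in a dosing volume of 0.01 mL per gram body weight. Seizure protection was scored at the stated time after dosing. Activity is expressed as the number of animals protected over the number tested.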

The subject of data set [2] is Mus musculus. Briefly: Anticonvulsant activity against maximal electroshock-induced seizures in mouse model at 300 mg/kg, ip after 4 hrs. The format is functional, organism-based. Set-up: dose 300 mg/kg. In a few lines:
as §1

For data set [3], the system named is Mus musculus. Briefly: Anticonvulsant activity against maximal electroshock-induced seizures in mouse model at 300 mg/kg, ip after 0.5 hrs. The data set is classed as functional, organism-based. Set-up: dose 300 mg/kg. Put shortly:
as §1

Data set [4] concerns Mus musculus. Briefly: Anticonvulsant activity against scMet-induced seizures in mouse model at 300 mg/kg, ip after 0.5 hrs. The format is functional, organism-based. Set-up: dose 300 mg/kg. Put shortly: as §1
In data set [5] the test system is Rattus norvegicus. Briefly: Anticonvulsant activity against maximal electroshock-induced seizures in orally dosed rat model. The format is functional. The conditions noted are these: po. (In the maximal electroshock model the usual endpoint is tonic extension of the hind limbs.)
For data set [6], the species on record is Mus musculus. Briefly: Anticonvulsant activity against maximal electroshock-induced seizures in mouse model. The data set is classed as functional. In a few lines: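 Compounds given ip to mice at 100 or 300 mg/kg, dosed at 0.01 mL per gram body weight. Maximal electroshock seizures were tested at 0.5, 2 and 4 h after dosing. Activity is reported as animals protected over animals tested, with neurotoxicity scored alongside.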

The species named for data set [7] is Rattus norvegicus. Briefly: Protective index, ratio of TD50 for rat by rotarod test to ED50 for rat by MES test. The format is functional. In a few lines:
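PI was calculated as TD50/ED50 from oral dosing in rats. Both values were derived by probit analysis.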

In data set [8] the test system is Rattus norvegicus. Briefly: Anticonvulsant activity against scMet-induced seizures in orally dosed rat model. The data set is classed as functional. The following applies: po. In a few lines:
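Rats dosed orally in a volume of 0.04 mL per 10 g body weight. ED50 was determined with 95% confidence intervals by probit analysis.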

Data set [9] in a line: Toxicity in orally dosed rat by rotarod test. The format is organism-based. The conditions noted are these: in vivo, po. In a few lines:
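Rats dosed orally in a volume of 0.04 mL per 10 g body weight. Dose was varied until four points were established between the level causing no minimal motor impairment in any animal and the level at which all animals were impaired. TD50 was derived with 95% confidence intervals by probit analysis.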
A general note: Falling from the rotarod earlier than controls is read as motor impairment.

Data set [10] has as its system Mus musculus. Briefly: Anticonvulsant activity against maximal electroshock-induced seizures in mouse model at 300 mg/kg, ip after 2 hrs. More on the design: dose 300 mg/kg. The format is functional, organism-based. Put shortly: as §1
Data set [11] deals with Mus musculus. Briefly: Anticonvulsant activity against scMet-induced seizures in mouse model at 100 mg/kg. The format is functional.

The source made the active and inactive calls. The rule behind the calls is not given here.

In the case of `CC1(C)C(C(=O)NCCc2c[nH]c3ccccc23)C1(C)C`, the outcome with Mus musculus [1], with Mus musculus [2], with Mus musculus [3] and with Mus musculus [4] was inactive.
`Cc1cccc(C)c1OCC(C)NC(=O)C1C(C)(C)C1(C)C` (stereo unspecified): the outcome with Mus musculus [1], in the data set on Mus musculus [2], in the data set on Mus musculus [3] and in the data set on Mus musculus [4] was inactive.
On to `CC1(C)C(C(=O)NCCc2ccccc2)C1(C)C`, for which the outcome in the data set on Mus musculus [1], in the data set with Mus musculus [2] and with Mus musculus [3] was inactive. Also, the result with Mus musculus [4] was Active.
Broadly, the ED50 is the dose that gives a 50% effect, or the effect in half of the subjects. Read a high ED50 as a need for a large dose. `CC1(C)C(C(=O)NC(N)=O)C1(C)C` [2,2,3,3-TETRAMETHYLCYCLOPROPANECARBONYLUREA] came in with an ED50 in the data set on Rattus norvegicus [5] of 29 mg/kg.
As for `CCCC(CCC)C(=O)NCc1ccc(S(N)(=O)=O)cc1`, the ED50 in the data set listed under Mus musculus [6] is 16 mg/kg.
Regarding `CC(C(O)c1ccccc1)N(C)C(=O)C1C(C)(C)C1(C)C` (stereo unspecified), the result in the data set on Mus musculus [1], in the data set with Mus musculus [2], in the data set with Mus musculus [3] and with Mus musculus [4] was inactive.
`CC1(C)C(C(=O)NCc2ccccc2Cl)C1(C)C`: the result with Mus musculus [1], in the data set on Mus musculus [2], with Mus musculus [3] and with Mus musculus [4] was inactive.
In the case of `CC1(C)C(C(=O)NC(=O)Nc2ccccc2)C1(C)C`, the result with Mus musculus [1], in the data set on Mus musculus [2], in the data set on Mus musculus [3] and in the data set with Mus musculus [4] was inactive.
Consider `CC1(C)C(C(=O)NCc2ccccc2)C1(C)C`, for which the outcome in the data set on Mus musculus [1] and in the data set on Mus musculus [2] was inactive. The outcome in the data set with Mus musculus [3] and in the data set on Mus musculus [4] was Active.
Regarding `CONC(=O)C1C(C)(C)C1(C)C`, in the data set listed under Rattus norvegicus [7], the PI turned out to be 10. Besides, in the data set with Rattus norvegicus [8], the ED50 came to 35 mg/kg.
Take `CC(CNC(=O)C1C(C)(C)C1(C)C)c1ccccc1` (stereo unspecified): the result in the data set with Mus musculus [1], with Mus musculus [2], in the data set with Mus musculus [3] and in the data set with Mus musculus [4] was inactive.
Turning to `CC1(C)C(C(=O)Nc2cc(Cl)c(S(N)(=O)=O)cc2S(N)(=O)=O)C1(C)C`, the result in the data set on Mus musculus [1], in the data set with Mus musculus [2], in the data set on Mus musculus [3] and in the data set with Mus musculus [4] was inactive.
As usually defined, the TD50 is the dose at which the toxic effect under study appears in half of the subjects. High values mean lower toxicity, low ones greater toxicity. With `CC1(C)C(C(=O)Nc2ccc(S(N)(=O)=O)cc2)C1(C)C`, the result in the data set with Mus musculus [1], in the data set with Mus musculus [3] and in the data set with Mus musculus [4] was inactive. Also, in data set [9], the TD50 was over 500 mg/kg. Further, the ED50 was 26 mg/kg with Rattus norvegicus [5] and over 100 mg/kg with Rattus norvegicus [8]. For the same molecule, the outcome with Mus musculus [10] was Active.
With `CC1(C)C(C(=O)NCc2ccc(F)cc2)C1(C)C`, the outcome with Mus musculus [1], in the data set with Mus musculus [2], in the data set on Mus musculus [3] and in the data set with Mus musculus [4] was inactive.
Molecule `CCCC(CCC)C(=O)NCc1ccccc1` [VALPROYLBENZYLAMIDE] registered an Activity with Mus musculus [11] of 50%.
`CCCC(CCC)C(=O)O` [VALPROIC ACID] displayed an ED50 in the data set on Rattus norvegicus [8] of 646 mg/kg.
In the case of `CC1(C)C(C(=O)Nc2ccccc2)C1(C)C`, the outcome in the data set with Mus musculus [1], in the data set on Mus musculus [2], in the data set with Mus musculus [3] and in the data set on Mus musculus [4] was inactive.
With `CC(NC(=O)C1C(C)(C)C1(C)C)c1ccccc1` (stereo unspecified), the result in the data set with Mus musculus [1], in the data set with Mus musculus [2], in the data set with Mus musculus [3] and with Mus musculus [4] was inactive.
In turn, `NS(=O)(=O)Cc1noc2ccccc12` [ZONISAMIDE] gave a TD50 in data set [9] of 192 mg/kg. In addition, the ED50 in the data set on Rattus norvegicus [5] was 21 mg/kg; in the data set with Rattus norvegicus [8], over 300 mg/kg.
`Cc1cccc(C)c1OCC(C)N` (stereo unspecified) [MEXILETINE] registered an ED50 in the data set listed under Mus musculus [6] of 10 mg/kg.
Turning to `CC1(C)C(C(=O)NCc2ccc(S(N)(=O)=O)cc2)C1(C)C`, the result in the data set with Mus musculus [1], with Mus musculus [3] and in the data set on Mus musculus [4] was inactive.
As to `CC1(C)C(C(=O)NCCCc2ccccc2)C1(C)C`, the result in the data set with Mus musculus [1], in the data set with Mus musculus [2], in the data set with Mus musculus [3] and in the data set on Mus musculus [4] was inactive.
For `CC(=O)c1ccc(NC(=O)C2C(C)(C)C2(C)C)cc1`, the result with Mus musculus [1], in the data set on Mus musculus [3] and with Mus musculus [4] was inactive. Moreover, the result with Mus musculus [2] was Active.
